Reference: PMC6704442 (ACS Omega, 2019)
Where “and” joins values, the source holds several entries; their conditions need not be identical. Equal entries are not always repeated.

Key:
[1] = 40 mg kg^–1; cited from earlier work
[2] = target: human serum albumin (HSA) (Homo sapiens, UniProt P02768); assay: HSA binding by steady-state fluorescence quenching; settings: 300 K, ±2σ
How it was run: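 Human serum albumin (5 μM, 3 mL, freshly prepared in buffer) was titrated with successive additions of test compound stock at 300 K. Excitation was 283 nm and emission was read at 372 nm, with slits of 1 and 5 nm. Fluorescence was inner-filter corrected. KSV came from the Stern–Volmer equation; Ka and n came from log[(F0−F)/F] versus log[Q]. Performed in triplicate.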

[3] = test system: H1 histone; assay: H1 histone binding by steady-state fluorescence quenching; settings: 300 K, ±2σ
[4] = literature value for comparison; cited from earlier work

Sequence of human serum albumin (HSA) (P02768 25-609): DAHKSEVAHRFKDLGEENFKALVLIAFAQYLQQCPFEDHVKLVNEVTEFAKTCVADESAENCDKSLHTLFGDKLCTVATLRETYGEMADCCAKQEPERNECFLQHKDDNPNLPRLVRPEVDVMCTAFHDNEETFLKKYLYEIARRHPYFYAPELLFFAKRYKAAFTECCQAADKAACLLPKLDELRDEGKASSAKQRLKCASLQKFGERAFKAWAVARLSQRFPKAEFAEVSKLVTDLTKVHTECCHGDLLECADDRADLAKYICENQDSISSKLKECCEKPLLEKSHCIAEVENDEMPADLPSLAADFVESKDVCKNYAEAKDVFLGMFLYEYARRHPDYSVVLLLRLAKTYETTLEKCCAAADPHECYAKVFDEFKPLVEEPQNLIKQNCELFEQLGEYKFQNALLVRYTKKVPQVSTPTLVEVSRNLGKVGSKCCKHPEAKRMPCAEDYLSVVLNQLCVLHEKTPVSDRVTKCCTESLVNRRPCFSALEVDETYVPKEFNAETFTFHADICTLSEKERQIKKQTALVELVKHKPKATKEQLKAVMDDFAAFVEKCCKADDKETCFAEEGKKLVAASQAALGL

Structure (SMILES) | tmax [1] [h] | KSV × 10^–3 (Stern-Volmer constant), HSA [2] | n (number of binding sites), HSA [2] | KSV × 10^–3 (Stern-Volmer constant), H1 [3] | n (number of binding sites), H1 [3] | AUCtotal [4] [μg h L^–1] | CLapp [4] [L h^–1] | Vd [4] [L] | t1/2e [4] [h]
[Cl][Ru]([Cl])([Cl])[Cl].[Na+].c1ccc2[nH]ncc2c1.c1ccc2[nH]ncc2c1 [KP-1339/IT139, sodium trans-[tetrachloridobis(1H-indazole)ruthenate(III)]] | 2.5 |  |  |  |  |  |  |  | 
N.N.[Cl][Pt][Cl] [cisplatin] |  | 0.58 ± 0.14 × 10^–3 | 1.18 ± 0.21 | 2.28 ± 0.59 × 10^–3 | 0.48 and 0.48 ± 0.14 |  |  |  | 
Cc1ccc(C(C)C)cc1.[Cl][Ru]([Cl])[PH]12CN3CN(CN(C3)C1)C2 [RAPTA-C] |  | 7.06 ± 1.37 × 10^–3 | 0.87 ± 0.04 | 1.85 ± 0.21 × 10^–3 | 1.06 ± 0.03 | 891 | 0.009 | 0.153 | 11.47
